Test results: paper PMC5914179 (Advanced functional materials, 2016)

Columns and labels:
[1] = molecular target: thrombin (Homo sapiens, UniProt P00734); test: Sensor cleavage during CaCl2-activated clotting of human plasma/serum; type: biochemical; settings: control human plasma + CaCl2, PEG-T1Q sensor
[2] = molecular target: recombinant human MMP9 (Homo sapiens, UniProt P14780); test: In vitro cleavage assay; type: biochemical; settings: inhibitor 5 μM final, ~100 nM MMP9, PEG-M1Q 1 μM by peptide
Outline: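 Quenched fluorogenic PEG-peptide substrate at 1 × 10^-6 M by peptide, incubated with recombinant human MMP9 (≈100 × 10^-9 M working concentration), with or without MMP inhibitor. Fluorescence dequenching monitored over time on a microplate reader.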

recombinant human MMP9, sequence (P14780 94-707): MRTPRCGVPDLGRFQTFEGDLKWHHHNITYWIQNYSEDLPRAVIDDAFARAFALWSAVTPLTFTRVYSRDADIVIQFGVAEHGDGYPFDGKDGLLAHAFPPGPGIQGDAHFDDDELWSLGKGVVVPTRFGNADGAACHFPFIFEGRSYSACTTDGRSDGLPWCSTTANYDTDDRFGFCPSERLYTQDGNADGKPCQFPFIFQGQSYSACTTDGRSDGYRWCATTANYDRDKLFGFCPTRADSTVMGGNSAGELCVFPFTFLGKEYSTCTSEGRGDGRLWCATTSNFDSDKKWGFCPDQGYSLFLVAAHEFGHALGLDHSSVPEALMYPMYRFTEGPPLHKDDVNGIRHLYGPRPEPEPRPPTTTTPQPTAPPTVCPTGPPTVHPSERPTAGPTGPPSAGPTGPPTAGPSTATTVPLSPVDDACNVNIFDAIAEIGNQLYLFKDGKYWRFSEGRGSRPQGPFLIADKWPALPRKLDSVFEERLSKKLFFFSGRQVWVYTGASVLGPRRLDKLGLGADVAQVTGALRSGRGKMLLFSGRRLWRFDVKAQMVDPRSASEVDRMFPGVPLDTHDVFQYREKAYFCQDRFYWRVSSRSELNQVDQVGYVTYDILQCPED

Row | effect of thrombin inhibitor on CaCl2-induced fluorescence increase of PEG-T1Q [1] | effect of MMP inhibitor on MMP9 proteolysis of PEG-M1Q [2] | Compound
1 | eliminated the fluorescence increase | – | CC1CNc2c(cccc2S(=O)(=O)N[C@@H](CCCNC(=N)N)C(=O)N2CC[C@@H](C)C[C@@H]2C(=O)O)C1 (some centres unmarked) [Argatroban]
2 | – | abrogated | CNC(=O)[C@@H](NC(=O)[C@H](CC(C)C)[C@H](O)C(=O)NO)C(C)(C)C [Marimastat]
